Test system: MS2 coat protein
Assay: apparent Kd, MS2 coat protein; higher = weaker binding; RNA-MaP array; FMN 200 µM where present
Method in brief: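 Green signal was scaled to red-channel RNA signal and control-cluster median Fmax, and the apparent Kd was taken as the median of filtered per-cluster binding-curve fits. The binding series used SNAP-549-labelled MS2 coat protein from 0.7 or 1.5 nM, doubling to 3 µM, on designs transcribed by stalled E. coli RNA polymerase on Illumina sequencing-chip clusters. Each series ran without and then with constant ligand in 100 mM Tris-HCl pH 7.5, 80 mM KCl, 4 mM MgCl2, BSA, DTT, yeast tRNA and Tween-20.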

[1] = designed as: OFF switch for flavin mononucleotide, no ligand
[2] = ligand present: flavin mononucleotide, designed as: OFF switch for flavin mononucleotide
[3] = designed as: ON switch for flavin mononucleotide, no ligand
[4] = ligand present: flavin mononucleotide, designed as: ON switch for flavin mononucleotide

Row | Sequence | apparent Kd [1] | apparent Kd [2] | apparent Kd [3] | apparent Kd [4]
1 | GUUGUUUAUGUAGGAUAUGCGAGGCGAGCCUAAGCAGAAGGACAUGAGGAUCACCCAUGUAUUGCGGUCUGCGUUCAGAUCGCU | 32.4 nM | 135 nM |  | 
2 | GCUGCGUAUGAGAAGGCGAUCAUGAAACAUGAUCGAGGAUAUCAUGUUUACAUGAGGAUCACCCAUGUAUGGGUAUAAUGCAGC |  |  | 335 nM | 18.1 nM
3 | GUUUAGUGAGGAUAUGUGGCUUCGAUCGAGCGCGGUCUGCUACAGAAGGCACAUGAGGAUCACCCAUGUUUCUC | 118 nM | 424 nM |  | 
4 | UCACGGGACUGAGGAUAUACAUGAACUAUUUUUGUAGAAGGCAGAAUGUUAGAUUAUACACUAAACAUGAGGAUCACCCAUGUU | 19.1 nM | 16.1 nM |  | 
5 | AUCAAGUGAGGAUAUGAUAAUACAACAAACAAACAUCUACAUCAGAAGGCACAUGAGGAUCACCCAUGUUAAUC | 22.7 nM | 27.1 nM |  | 
6 | UUGGAGGUCGUAGGAUAUGUAGGAUAUUCCUACAUGAGGAUCACCCAUGUUGACAUGGAAGAAGGACAGAAGGACGAUGUCCAU |  |  | 367 nM | 6.26 nM
7 | CUCAUGUGAGGAUAUCAGUAGUAAAAAAAUAAAAUUACUACUGAGAAGGCACAUGAGGAUCACCCAUGUGCAAA | 95.9 nM | 105 nM |  | 
8 | AUCCGGAGUCAGGAUAUGUGGCUAAAGAUGCGCAUAGAAGGGAUUACAUGAGGAUCACCCAUGUGGCUUACAUG | 132 nM | 109 nM |  | 
9 | GCCAUCGCAUGAGGAUAUGGCACCGUUUCGGUGCCAGAAGGCAUGUCAUAAGACAUGAGGAUCACCCAUGUAGUUAAGAUGGCA |  |  | 741 nM | 47.6 nM
10 | CUUCGUAUAGAGGAUAUAGGAUACGAAAGUGUCCUAGAAGGCUGUACAUGAGGAUCACCCAUGUACUUCAGAUC | 13.2 nM | 16.4 nM |  | 
11 | UACAUGAGGAUCACCCAUGUUUUGUCGUGUAUGGUAUUUAUCUAGGAUAUCAUUUUAUCUAGUUAUGAGAAGGAGAAUAUUAAU | 36.6 nM | 29.9 nM |  | 
12 | CGUGAACGGACGCACUGUUUCCACAUGAGGAUCACCCAUGUGAAGGAUAUGACUGGCGCCACUUGUUAGAAGGUCACUGGGCGA | 39.8 nM | 71.1 nM |  | 
13 | GCCAUCGCAUGAGGAUAUGGCACCGUUUCGGUGCCAGAAGGCAUGUCAAAUGACAUGAGGAUCACCCAUGUAGUUAAGAUGGCC |  |  | 157 nM | 13 nM
14 | AUCAGCUCGUCAGGAUAUACGUCACUGCGUCAGCCGUGUGGUAAGAUCACAUGAGGAUCACCCAUGUAGAAGGGACGAGCUGAU | 16.6 nM | 247 nM |  | 
15 | CGUUGGUUAGGAUAUAGCCUCCUGGUGGGAAGGCCGGGUGGCUAGAAGGAACAUGAGGAUCACCCAUGUAUGGA | 62.6 nM | 33.3 nM |  | 
16 | AUUACAUGAGGAUCACCCAUGUACAGAACGUUUCAAUACAGUGAGGAUAUACGAAAUGUAGGAACGUAGAAGGCACUGGGUACA |  |  | 181 nM | 65.8 nM
17 | CGGCCGCUACGCCGGCUCGACGCACAGGAUAUGCAGUUACAUGAGGAUCACCCAUGUGGCCAUGUGCAGAAGGGUGAUUCGCGA |  |  | 135 nM | 43.6 nM
18 | ACGCAGCUGGGUGAGGAUAUCGGUGGUACUACAUGAGGAUCACCCAUGUCCGAAGCUCGGACCUCCGAGAAGGCGCCCGGCUGCG |  |  | 284 nM | 31.4 nM
19 | AAAUUCUGAGGAUAUCGAUGUUUGUACAUGAGGAUCACCCAUGUCCUUUUUAUUUUUUCCCGAGAAGGCAGUGUAU | 45 nM | 35.3 nM |  | 
20 | AAGAAACAUGAGGAUCACCCAUGUAGAAAUAUGGGAGGAUAUACGAAGACGAAAGUCAAAGUAGAAGGCCUAAAAG |  |  | 94.6 nM | 27.7 nM
21 | AAUAAACACACAGGAUAUAGCAUCGUCGUUAUGAACUUAAUGACGACGAUGCUAGAAGGGUGAACACAUGAGGAUCACCCAUGU |  |  | 211 nM | 35.6 nM

Row | Sequence | apparent Kd [1] | apparent Kd [2] | apparent Kd [3] | apparent Kd [4]
22 | CGGGAAGUCGUAGGAUAUGGUGAUGUACAUGAGGAUCACCCAUGUCCGUCUUCUCUCACAAGAUGCCAGAAGGACGACCUCCGG |  |  | 770 nM | 97.8 nM
23 | AUUUAUGUCAAAGGAUAUAUAAAUAAAUUUAUAACAUGAGGAUCACCCAUGUACUUUAGUAUGAGGUAGAAGGUUGAUAAGAGU |  |  | 47.6 nM | 35.6 nM
24 | CUAUACAUAUCAGGAUAUCUAUUUCCUACAUGAGGAUCACCCAUGUAGAGGAUCACCCAUGUAAAGGAGAAGGGAUAUGUAUAG |  |  | 105 nM | 20.9 nM
25 | CCCGCCCGUCGAGGAUAUAUUAUAUGACAACAAACACAUACAUGAGGAUCACCCAUGUCCCAUGUAUAGAAGGCGACCUGCGUC |  |  | 74.8 nM | 98.2 nM
26 | GGAUGUCUGGAGGAUAUACAGACUAUUAGAUCAGUAGAAGGUCAGACAUGAGGAUCACCCAUGUUAGUGUAUCC | 52 nM | 473 nM |  | 
27 | CGGGUCAACAUGAGGAUCACCCAUGUACUGCUAAUGCAGUCACAGGAUAUCUUCGGUAGAUUAGAAGAGAAGGGUGAUGCCCAG |  |  | 136 nM | 117 nM
28 | GUCAGCUCGUGAGGAUAUACAACACUGCUUCGGCAGUGUAUUAAGAUCACAUGAGGAUCACCCAUGUAGAAGGUACGAGCUGAU | 8.56 nM | 82.9 nM |  | 
29 | CGUAGGAUCCAGAAGGCAUGAACAUGAGGAUCACCCAUGUCAAAAUACAUGAGGAUAUGGAUCCUACGAAAAGUGCGAAAGCAC |  |  | 5.11 nM | 4.38 nM
30 | CCGGCUUAGUAGGAUAUAGGAGUCGAUAGACACCUAGAAGGACUAACAUGAGGAUCACCCAUGUGUCCUACCGG | 14.3 nM | 29.3 nM |  | 
31 | GCUGGACGAGGAUAUAUAUGACGUGCUUCGGCACGAAGGUCACAUGAGGAUCACCCAUGUAGAAGGUGUCCAGC | 30.7 nM | 106 nM |  | 
32 | AGCUACGUUUCGUAGCAGCUAGGUGAGGAUAUCCACUCAACAUGAGGAUCACCCAUGUAAACAUGGGAGAAGGCGCCUAGAAAG |  |  | 63.4 nM | 9.63 nM
33 | UGUUGUUCAGGAUAUGAUGUAUAAUACAUGAGGAUCACCCAUGUAGGUCCUGAUUUGGCGUCAGAAGGGAAUGUUG | 27.7 nM | 31 nM |  | 
34 | CAGUACUGAGGAUAUACAUGAGGAUCACCCAUGUGUUCCAGCUAGGAAACUUGCAAAAGUAGAAGGCAGUACUG | 12.1 nM | 30.6 nM |  | 
35 | AUCCACCGCACGGACACGUCGAGUCAGGAUAUACAUGAGGAUCACCCAUGUGAAGGCCGGCUCAUGUAGAAGGGACAGGCGUUG | 10.4 nM | 22.5 nM |  | 
36 | GGUACUCAAAGAGUACCAAUACGAACAUGAGGAUCACCCAUGUAGGAUAUGCUAUCGAAACGAUAGCAGAAGGACAUGUGCCUU | 26.4 nM | 218 nM |  | 
37 | AUCGUGUGAGGAUAUCGAUGUUGGACGUCUAGGUCUGAGCGCGAGAAGGCACAUGAGGAUCACCCAUGUAAUGG | 272 nM | 350 nM |  | 
38 | CACAGGGAUUCAGGAUAUAUUAGCCGAGGCCGCGUAGAAGGGAAAUCCUGACAUGAGGAUCACCCAUGUUAACCCACUUUUCAU |  |  | 28.1 nM | 28.4 nM
39 | AGAGCCUCGUGAGGAUAUACAUGAGGAUCACCCAUGUAAUAAAGUGAACGGAGGAAACUCCGAAUGUAGAAGGCACGAGGCUCA | 44.5 nM | 391 nM |  | 
40 | GCGGUAUUGUAAGGAUAUACUCUGUGAUGAAGAGUAGAAGGUACUUACAUGAGGAUCACCCAUGUUUAACGUGAAAAUUACCGC |  |  | 26.5 nM | 16.7 nM
41 | CAGAGACAAGCAGGAUAUCGACACAUGAGGAUCACCCAUGUUCGUAGGAACCUGGGUCAAGUCUGCGAGAAGGGCUCGUCAGUA | 151 nM | 159 nM |  | 
42 | GCGUCACAAUUAGAACCAAUACGAACAUGAGGAUCACCCAUGUAGGAUAUGCUAGAAGUUGAGUUGCAGAAGGACAUAUAACGC | 12 nM | 10.9 nM |  | 

Source: the EternaBench riboswitch data
